# Results published in publication PMC4118675 (Chembiochem : a European journal of chemical biology, 2014).
# “Also recorded” adds a separate entry of the source.
# What was measured:
# [1] = system: FGF signaling; experiment: FGF reporter activation in Tg; type: in vivo, zebrafish; details: for in vivo FGF hyperactivation activity (in words): Tg(dusp6:EGFP)pt6 embryos, SAR statement relative to 1
# Method in brief: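 Compound was added from 100X DMSO stocks (1% DMSO final). Time course was imaged hourly for 6 h; dose-response was read at 5 h. Embryos were anaesthetised with MS222 (40 μg/ml) and imaged at 4X (488/525 nm).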
# [2] = target: T1, human c-Myc-DUSP6 (Homo sapiens, UniProt Q16828); experiment: Chemical complementation assay for DUSP6; type: cell-based
# T1 sequence (Q16828 1-381): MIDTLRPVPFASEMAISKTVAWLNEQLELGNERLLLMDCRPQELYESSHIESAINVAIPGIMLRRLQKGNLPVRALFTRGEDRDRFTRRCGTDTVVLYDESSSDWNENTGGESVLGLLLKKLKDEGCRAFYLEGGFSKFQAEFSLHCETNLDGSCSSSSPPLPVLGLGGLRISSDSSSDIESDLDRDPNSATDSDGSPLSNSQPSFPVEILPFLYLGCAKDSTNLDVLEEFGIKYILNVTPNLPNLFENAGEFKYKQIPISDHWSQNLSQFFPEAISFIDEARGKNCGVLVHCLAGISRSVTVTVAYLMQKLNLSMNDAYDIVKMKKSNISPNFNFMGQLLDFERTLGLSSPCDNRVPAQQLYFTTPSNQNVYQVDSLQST
# Method in brief: (§1)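 Human c-Myc-tagged DUSP1 (in pcDNA3.1) or DUSP6 (in pSG5) transfected into HeLa cells, which were grown in DMEM with 10% FBS at 37 °C and 5% CO2. At 48 h, quadruplicate wells got a 15 min treatment with ten two-fold dilutions, then TPA (500 ng/ml) for 15 min. Cells were immunostained for pERK and c-Myc. IC50 came from a four-parameter logistic fit of KS values versus concentration.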
# [3] = target: T2, human c-Myc-DUSP1 (Homo sapiens, UniProt P28562); experiment: Chemical complementation assay for DUSP1; type: cell-based
# T2 sequence (P28562 1-367): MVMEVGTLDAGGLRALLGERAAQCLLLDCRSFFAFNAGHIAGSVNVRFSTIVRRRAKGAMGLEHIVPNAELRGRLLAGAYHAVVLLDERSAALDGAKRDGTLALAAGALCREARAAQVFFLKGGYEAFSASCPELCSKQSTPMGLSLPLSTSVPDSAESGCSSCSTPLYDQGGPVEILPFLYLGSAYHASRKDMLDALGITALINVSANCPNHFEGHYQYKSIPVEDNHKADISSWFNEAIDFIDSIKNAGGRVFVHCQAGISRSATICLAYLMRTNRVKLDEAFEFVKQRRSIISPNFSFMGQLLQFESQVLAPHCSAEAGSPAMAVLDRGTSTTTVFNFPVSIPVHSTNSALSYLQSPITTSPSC
# Method in brief: as §1
# [4] = system: zebrafish embryos; experiment: Hatching study in zebrafish embryos; type: in vivo; details: 6 hour exposure followed by washout; for embryos hatched (in words): exposure at their EC50 (1: 10 μM, 7: 5 μM)
# [5] = system: Recombinant His-tagged Dusp6; experiment: In vitro OMFP phosphatase assay, ERK2 induced activation of DUSP6; type: biochemical; details: 100 μM compound, with recombinant ERK2, OMFP substrate
# Method in brief: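 Recombinant His-tagged Dusp6 (250 ng), expressed in bacteria, was preincubated with 100 μM test compound. Recombinant ERK2 (210 ng) was added, then OMFP substrate (100 μM). Fluorescence (485/525 nm) was read every 10 min for 1 h at room temperature. Percent inhibition was taken at 10 min, within the linear range, from three independent experiments (mean ± SD). Vanadate was the positive control; one-way ANOVA with Tukey post hoc test.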
# [6] = system: EA.hy926 cells; experiment: Cytotoxicity in cultured EA.hy926 cells; type: cell-based; details: six hours, concentrations up to 50 μM
# Method in brief: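 EA.hy926 endothelial hybridoma cells were kept in DMEM with 10% FBS and 2 mM glutamine, plated at 10,000/well and allowed to attach overnight. They were exposed for 6 h to five-point 1/3 dilution gradients, with phenylarsine oxide as positive control. Live cells were stained with propidium iodide (1 μg/ml) and Hoechst 33342 (10 μg/ml), then imaged. Scored per field: nuclei count, nuclear condensation, % PI-positive cells.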
# [7] = system: DUSP; details: bacterially produced recombinant protein, no ERK; cited from earlier work
# [8] = HeLa chemical complementation assay
SMILES,in vivo FGF hyperactivation activity (in words) [1],suppression of ERK-stimulated activation of DUSP6 (in words) [5],other results
COc1ccc(/C=C2/C(=O)c3ccccc3C2N2CCOCC2)cc1 (stereo not shown) [Compound 24],inactive; also recorded: abolished the activity,,"DUSP6 inhibition in mammalian cells (in words) [2, 8]: lacked antiphosphatase activity; DUSP1 inhibition in mammalian cells (in words) [3, 8]: lacked antiphosphatase activity"
O=C1/C(=C/c2ccccc2)C(NC2CCCCC2)c2cc(Br)ccc21 (stereo not shown) [Compound 19],tolerated,significantly suppressed activation of DUSP6,embryos hatched by 56 hpf ([4]; 20 μM (two times the EC50 for FGF activation)): 100%; cellular toxicity (in words) [6]: devoid of cellular toxicity
"O=C1/C(=C/c2ccccc2)C(NC2CCCCC2)c2ccccc21 (stereo not shown) [Compound 1, (E)-2-benzylidene-3-(cyclohexylamino)-2,3-dihydro-1H-inden-1-one]",,significantly suppressed activation of DUSP6,"time at which GFP expression reached a maximum ([1]; 20 μM, 24 hpf embryos, stable for an additional hour): 5 h; concentration of maximal FGF reporter activation ([1]; 5 hour time point, declined at higher concentrations): 20 µM; embryos hatched (in words) [4]: no embryos hatched; IC50 [2]: 13.3 ± 1.8 µM; IC50 [3]: 8 ± 0.6 µM; antiphosphatase activity in traditional biochemical assay (in words) [7]: lacked antiphosphatase activity"
O=C1C(=Cc2ccc(Cl)cc2)C(NC2CCCCC2)c2ccccc21 (stereo not shown) [Compound 15],did not substantially change activity compared to 1,,
O=C1C(=Cc2ccccc2)C(Nc2ccccc2)c2ccccc21 (stereo not shown) [Compound 4],abolished activity,,
O=C1/C(=C/c2ccccc2)C(N2CCOCC2)c2ccccc21 (stereo not shown) [Compound 7],maximal activity,significantly suppressed activation of DUSP6,embryos hatched (in words) [4]: no embryos hatched
"OC1C(=Cc2ccccc2)C(NC2CCCCC2)c2ccccc21 (stereo not shown) [Compound 31, 2-benzylidene-3-cyclohexylaminoindan-1-ol]",abolished activity,insignificant,
O=C1C(=Cc2ccc(Cl)c(Cl)c2)C(NC2CCCCC2)c2ccccc21 (stereo not shown) [Compound 16],did not substantially change activity compared to 1,,
